Screening data deposited in PubChem by Broad Institute.
SR-BI DiI-HDL act: SR-BI HDL lipid transfer activation; activation, % at 12.5 µM; actives 0.096% (n = 320,000); AID 504775; CHO ldlA[mSR-BI] cells, DiI-HDL uptake fluorescence, 3 h; 100 = double the neutral-control signal;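 active = mean replicate activation of at least 60% and every replicate at or above 60%; inconclusive = mean or all-replicate condition met, but not both; inactive = mean below 60% and not all replicates reaching 60%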;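 also: 0% = median plate neutral-control signal and 100% = twice that signal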
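System: LDL receptor-deficient CHO ldlA cells overexpressing murine SR-BI | Timing: 3 h uptake period with compound, 37 °C | Medium: HEPES-buffered (25 mM, pH 7.4) F12 plus 0.5% BSA | Dosing: Single-point compound dose | Signal: Bottom-read fluorescence, 550/595 nm | Read-out: Retained DiI signal reflecting DiI-HDL uptake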
MITF TRPM1 HTS: activators of MITF-driven TRPM1 promoter activity in SK-MEL-5 cells; AID 588334; actives 0.75% (n = 300,000); SK-MEL-5 TRPM1-promoter luciferase, 24 h; % of positive control, neutral wells = 0; activation, % at 12.5 µM;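 active = mean activation of at least 80% with every replicate also reaching 80%; inconclusive = mean reaches 80% but some replicate falls short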;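 also: 0% = neutral control wells and 100% = parthenolide positive control wells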
Wnt bcat act: activators of Wnt/beta-catenin signaling; Wnt/beta-catenin reporter cell assay, activator, plate reader; activation, % at 9.35 µM; actives 1.2% (n = 300,000); AID 743398; in the data active = activation above about 30%, passing the limit was not always enough; inconclusive = no clear call, values can overlap the other calls;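 also: 0% = neutral control wells and 100% = positive control wells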
SR-BI DiI inh: mouse SR-BI HDL lipid transfer inhibition; Q61009; actives 0.96% (n = 320,000); inhibition, % at 12.5 µM; ldlA[mSR-BI] CHO cells, DiI-HDL uptake fluorescence, 3 h;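 active = mean replicate inhibition of at least 70% and a set share of replicates each scoring 70 or more; inconclusive = meets just one of the two criteria; inactive = fails both criteria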;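 also: 0% = median of neutral control wells and 100% = median of positive control wells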
Target sequence (Q61009 whole entry, looked up): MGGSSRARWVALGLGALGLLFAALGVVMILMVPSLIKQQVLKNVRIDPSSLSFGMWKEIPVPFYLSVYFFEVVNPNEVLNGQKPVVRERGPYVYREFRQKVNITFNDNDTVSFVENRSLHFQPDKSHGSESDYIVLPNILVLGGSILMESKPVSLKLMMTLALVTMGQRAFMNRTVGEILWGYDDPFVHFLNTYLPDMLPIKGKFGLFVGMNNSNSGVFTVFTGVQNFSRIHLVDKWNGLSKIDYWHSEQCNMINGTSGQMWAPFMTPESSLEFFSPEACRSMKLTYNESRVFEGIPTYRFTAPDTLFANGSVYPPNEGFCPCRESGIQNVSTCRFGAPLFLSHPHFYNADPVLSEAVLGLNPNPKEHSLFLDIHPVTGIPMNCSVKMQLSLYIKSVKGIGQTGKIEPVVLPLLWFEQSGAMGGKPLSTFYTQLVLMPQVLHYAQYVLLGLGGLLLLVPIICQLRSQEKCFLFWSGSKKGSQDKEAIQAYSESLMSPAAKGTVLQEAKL
HSF-1 act: increases HSF-1 driven luciferase reporter signal; activation, % at 9 µM; NIH3T3-HGL HSF-1 luciferase reporter, MG132, 8 h; 100% = twice DMSO control signal; AID 504408; actives 1.7% (n = 300,000);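 active = mean replicate activation of at least 50% with a set share of replicates each reaching 50%; inconclusive = only one of those two conditions met; inactive = mean below 50% and too few replicates reaching it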;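 also: 0% = median of the neutral control wells and 100% = twice that signal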
Numbers without * were called inactive; ? = inconclusive; . = no result shown; ! = a repeat was not active. Hits are enriched below; roughly 3.6% of the tested compounds scored in any of these assays.

SMILES	SR-BI DiI-HDL act	MITF TRPM1 HTS	Wnt bcat act	SR-BI DiI inh	HSF-1 act
COc1ccc(C(=O)Nc2cccc(-c3ccc(N4CCOCC4)nn3)c2)cc1OC	-75	96*	26	75*	6
CCOC(=O)c1sc(NNC(=O)c2ccc(C)cc2)nc1C	1	.	1	-1	10
CN(CC(=O)Nc1cccc(F)c1)C(=O)CCNC(=O)c1ccco1	30	0	49*	-30	0
O=C(Nc1ccc(N2CCOCC2)cc1N1CCOCC1)c1cccs1	-13	.	16	13	22
COC(=O)C1=C(C)N(Cc2ccc(C(F)(F)F)cc2)C(=NCc2ccccc2)NC1c1cccc(Cl)c1 (configuration not stated)	.	.	-28	.	.
COc1ccccc1NC(=O)c1ccc(NC(=O)CN2CCN(C(=O)c3ccco3)CC2)cc1	-79	8	-1	79*	-9
Cc1ccc2cc(NC(=O)c3cccc(F)c3)ccc2n1	-21	.	50*	21	36
OC(c1ccccc1)c1ncc(-c2cccc(OCc3ccccc3)c2)[nH]1 (configuration not stated)	.	.	-3	.	.
Cc1oc(-c2cccc(Cl)c2)nc1CS(=O)(=O)CC(=O)NC1CC1	-5	-1	1	5	57*
Nc1ccc(C(=O)OCCc2ccccc2)cc1	-5	101*	60*	5	25
Oc1ccccc1N=Nc1nc(-c2ccccc2)c(-c2ccccc2)[nH]1	-53	-80	.	53	71*
CCOc1ccc(C(=O)/C=C/c2ccc(OC)c(OC)c2)cc1	-32	5	-2	32	26
Cc1cc(C)c(S(=O)(=O)N2CCN=C2c2ccccc2)cc1C	4	7	3	-4	-2
O=C(CCl)N(O)c1ccc(C=Cc2ccccc2)cc1	-4	26	40*	4	.
CCOC(=O)C1=C(c2ccccc2)NC(SC)=C(C#N)C1c1ccco1 (configuration not stated)	-1	11	-3	1	51*
Cc1ccc(C)c(C2=NNC(=NCc3ccccc3)SC2)c1	2	7	-1	-2	0
COc1cc(CN2CCc3ccc(NC(=O)CCc4ccccc4OC)cc3C2)ccc1O	-70	-5	1	70*	2
Cc1ccc(-c2csc3ncnc(Oc4cccc5ccc(C)nc45)c23)cc1	-21	-5	-3	21	-11
COC(=O)[C@@]1(Cc2ccc(OC)cc2)[C@H]2c3cc(C(=O)N4CCCC4)n(Cc4ccccc4)c3C[C@H]2CN1C(=O)c1ccccc1	.	.	-4	.	.
CCOC(=O)c1c(NC(=S)N2CCOCC2)sc2c1CCN(C(=O)OCC)C2	.	.	-3	.	28
COCCNc1ncnc2c1ncn2[C@H]1CN(Cc2ccccc2)C[C@@H](CO)O1	.	.	8	.	.
Cc1ccc(OC(=O)c2cccc([N+](=O)[O-])c2)c(-n2nc3ccccc3n2)c1	0	76	43*	0	4
O=C(Nc1ccc(S(=O)(=O)N2CCCCCC2)cc1)c1[nH]ncc1[N+](=O)[O-]	-20	-69	20	20	107*
COc1ccc(Nc2nc(-c3ccncc3)nc3ccccc23)cc1	-80	25	-13	80*	-9
CC1=C(C#N)C(C)(C)C(C#N)=C(C)N1	.	.	-3	.	.
SMILES	SR-BI DiI-HDL act	MITF TRPM1 HTS	Wnt bcat act	SR-BI DiI inh	HSF-1 act
O=C(CC(Nc1ccc(F)cc1)C(=O)O)c1ccccc1 (configuration not stated)	-19	.	.	19	56*
COc1cccc(-c2c(C(=O)N/N=C(\C)c3ccc(Cl)s3)nnn2-c2nonc2N)c1	25	5	-2	-25	56*
C#CCN1C(=O)[C@]2(OC[C@@H]3Cc4ccccc4[C@@H]3C=C2C)c2ccccc21	.	.	-1	.	.
Cc1ccc(NC(=O)ON=C2CCCC2)cc1	24	97*	19	-24	0
CC(C)N(C(=O)COC(=O)c1ccccc1C(=O)c1ccc(Cl)c([N+](=O)[O-])c1)C(C)C	15	-44	-1	-15	91*
O=C(/C=C/c1cccs1)NC(=S)NNC(=O)c1ccccc1O	-101	-46	-2	101*	-3
Cc1ccc(-c2ccc(=O)[nH]n2)cc1	23	-17	.	-23	55*
CCOC(=O)C1CCN(C(=O)/C=C/c2ccccc2)CC1	-1	18	45*	1	4
O=C(O)c1ccccc1C(=O)Nc1ccccn1	-1	-10	-5	1	3
CCCC(=O)Nc1ccc(C(=O)COC(=O)C2CC2C)cc1 (configuration not stated)	-11	79	45*	11	.
COc1ccccc1NC(=S)NCCc1c[nH]c2ccccc12	-32	-9	.	32	9
CCOC(=O)c1c(NC(=O)C2=C(C)NC(=S)NC2c2ccc(C)cc2)sc(C)c1C (configuration not stated)	-72	-4	-2	72*	23
COc1cccc2sc3cc(NCc4ccc5c(c4)OCO5)ccc3c(=O)c12	-22	53	7	22	.
Nc1[nH]c(C(=O)c2ccccc2)c(-c2ccncc2)c1C(=O)NCc1ccc(Cl)cc1	.	.	-3	.	.
Cc1cccc(/C(N)=N/OC(=O)c2ccc(Br)o2)c1	6	58	46*	-6	47
O=C1C=CC(=O)N1N(c1ccccc1)c1ccccc1	.	-2	0	.	69*
Cc1cc(=O)oc2c(C(=O)/C=C\c3cccs3)c(O)ccc12	14	12	.	-14	61*
CC[n+]1c(/C=C/N(C)c2ccccc2)n(-c2ccccc2)c2ccc(-c3nc4ccccc4s3)cc21	-78	.	.	78*	-9
COc1ccc(CCNC(=O)c2cc([N+](=O)[O-])cc([N+](=O)[O-])c2)cc1OC	-73	-2	0	73*	-22
CC(=O)Nc1cccc(NS(=O)(=O)c2ccc3c(c2)CCC(=O)N3)c1	.	.	0	.	.
CC(C)(CNC(=O)c1cccc(S(=O)(=O)Nc2ccc(SC(F)F)cc2)c1)N1CCOCC1	14	-1	-3	-14	.
CCN1CCSc2ccc(C(=O)NCc3ccc(OC(C)C)cc3)cc21	-43	.	10	43	77*
CC(=O)Nc1nc(-c2ccc3c(c2)CCN3C(=O)C2CC2)c(C)s1	-95	-12	-5	95*	6
Cc1cccc(OCCCC(=O)Nc2ccc(S(N)(=O)=O)cc2)c1	0	-1	36*	0	12
O=C(Nc1cc(-c2nc3ncccc3o2)ccc1Cl)c1ccc([N+](=O)[O-])o1	.	-79	3	.	110*
COC1(C)CC2C(CC1OC(=O)c1cc([N+](=O)[O-])cc([N+](=O)[O-])c1)C2(C)C (configuration not stated)	-67	3	-7	93*!	8
O=C(Nc1cccc(C(F)(F)F)c1)c1csc([C@@H]2O[C@H](CO)[C@H](O)[C@H](O)[C@H]2O)n1	.	.	-2	.	.
C=C(C)Cn1c2ccc(NC(=O)NCc3ccc(F)cc3)cc2c(=O)n1C	.	.	-2	.	.
